Most compounds without a hit are left out; they make up all but 2.9% or so of the library.
M1 ag parental: counter-screen for M1 agonists: effect in parental CHO-K1 cells; Fluo-8 calcium fluorescence; scaled to maximal ATP response, vehicle zero; activation, % at 3 µM; hit rate 0.48% among 360,000; AID 602248; in the data active = activation above about 15%;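 also: untransfected CHO-K1 host cells lacking M1 receptor as counterscreen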
OX1R antag-1: OX1R (human) antagonism; hit rate 1.8% among 330,000; inhibition, % at 6.6 µM; OX1R-expressing cells, FRET antagonist read-out; O43613; in the data active = inhibition mostly above about 38%, no sharp cut-off; inactive = mostly below about 40%;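 also: 0% = agonist challenge alone and 100% = reference antagonist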
Target sequence (O43613 whole entry, looked up): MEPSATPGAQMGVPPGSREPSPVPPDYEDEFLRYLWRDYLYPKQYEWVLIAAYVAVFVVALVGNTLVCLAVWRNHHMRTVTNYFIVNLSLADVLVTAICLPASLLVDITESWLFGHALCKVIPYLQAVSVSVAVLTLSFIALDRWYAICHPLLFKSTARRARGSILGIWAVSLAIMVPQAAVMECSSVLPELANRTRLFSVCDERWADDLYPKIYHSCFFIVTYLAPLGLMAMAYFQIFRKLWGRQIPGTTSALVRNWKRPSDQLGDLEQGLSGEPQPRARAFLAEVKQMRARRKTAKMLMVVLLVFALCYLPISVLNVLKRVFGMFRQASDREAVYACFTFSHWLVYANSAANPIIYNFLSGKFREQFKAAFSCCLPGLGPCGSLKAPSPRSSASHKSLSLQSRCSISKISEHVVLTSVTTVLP
CHO-K1 Ca antag: nonselective inhibitor or artifact in parental CHO-K1 cells; ATP-induced calcium, Fluo-8 fluorescence; hit rate 0.6% among 360,000; inhibition, % at 3 µM;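 active = inhibition above a per-plate cutoff, the plate's mean sample inhibition plus 3 SD, cut at about 24% in these data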;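 also: 0% = DMSO plus EC80 ATP and 100% = DMSO alone without ATP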
M1 PAM parental: M1 PAM counterscreen hit in parental CHO-K1 cells; activation, % at 3 µM; AID 602247; hit rate 0.02% among 360,000; ATP EC20, Fluo-8 calcium fluorescence; 0% at ATP EC20, 100% at ATP max;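 active = activation above the run cutoff, the mean activation of all test compounds plus 3 SD, cut at about 40% in these data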;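 also: peak over basal fluorescence ratio in a 140 s read after ATP addition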
OX1R antag-2: human HCRTR1 antagonism; CHO/OX1R cells, Fluo-8 calcium fluorescence, orexin A; inhibition, % at 5 µM; hit rate 0.43% among 330,000; AID 434989; O43613;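 active = inhibition above its plate's threshold, mean inhibition of all tested compounds on the plate plus 3 SD, cut at about 37% in these data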;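 also: 0% = orexin A challenge wells and 100% = SB-334867-A antagonist wells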
CHO parental Ca: counter-screen for OX1R antagonists: effect in parental CHO cells; hit rate 0.63% among 330,000; inhibition, % at 5.6 µM; AID 463079; parental CHO-K1, ATP-induced calcium, Fluo-8 fluorescence;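 active = inhibition above that plate's mean sample inhibition plus 3 SD, cut at about 26% in these data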;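 also: 0% = ATP-challenged DMSO wells and 100% = DMSO wells without ATP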
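Assay system: untransfected parental CHO cell line. Also added: ATP agonist challenge. Dosing: one dose, 5.6 µM nominal. Measured by: Fluo-8 fluorescence. Read-out: % inhibition. Benchmarks: ATP wells versus no-ATP DMSO wells. Repeats: no replicates.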
An asterisk follows results filed as active; . = no result shown.

SMILES	M1 ag parental	OX1R antag-1	CHO-K1 Ca antag	M1 PAM parental	OX1R antag-2	CHO parental Ca
CC(=O)N(CN1C(=O)c2ccccc2C1=O)c1cccc(C)c1	0	14	-10	21	-2	-18
CN(C)c1ccc2nc3ccc(=[N+](C)C)cc-3sc2c1	0	59*	12	-11	9	-10
Cc1ccc2cccc(NC(=S)NC(=O)c3c(Br)cnn3C)c2n1	0	16	26*	-8	-37	-27
COc1ccccc1N(C)S(=O)(=O)c1ccc(C(=O)N2CCC2)cc1	0	.	-3	-2	.	.
CCN(CC)c1ccc(NC(=O)/C=C/c2cc(Br)ccc2OC)cc1	0	50*	-14	23	-19	-10
O=C(CSc1nc2ccccc2c(=O)n1-c1ccc(OC(F)F)cc1)NC1CC1	0	15	-16	8	-33	-21
O=S(=O)(c1ccc(N2CCC(c3ccc(Cl)cc3)=N2)cc1)N(CCO)CCO	1	7	-1	18	46*	62*
COc1ccc(COn2c(=O)c(C)[n+]([O-])c3ccccc32)cc1OC	1	41	0	2	-26	-6
COc1ccc2c(c1)[nH]c1c(N3CCN(Cc4ccc5c(c4)OCO5)CC3)ncnc12	6	49*	8	-2	15	11
Cn1nc(C(C)(C)C)cc1C(=O)N1CCCCC1c1cc(C(=O)Nc2ccccc2Cl)no1 (centres undefined)	1	.	24*	-10	.	.
COc1ccc(N2CCN(c3nc(NCCO)nc(N4CCOCC4)n3)CC2)cc1	1	26	27*	-8	-5	17
CCc1nc2ccccc2c(=O)n1/N=C/c1ccc(Cl)cc1	1	13	6	-17	-24	-24
CCc1nc(C)cn1S(=O)(=O)c1cc(C)c(OC)cc1C	0	8	3	6	-11	-5
Cc1ccc(S(=O)(=O)Cc2cc(F)c([N+](=O)[O-])cc2[N+](=O)[O-])cc1	0	41*	-3	10	60*	57*
CCCCCCCCn1ccc(=N)cc1	0	21	2	5	6	22
CCOC(=O)C1CCCN(c2cc(NCCCO)c([N+](=O)[O-])c3nonc23)C1 (centres undefined)	.	73*	.	.	-30	-6
Cn1c(=O)c2c(nc(NCc3ccc4c(c3)OCO4)n2Cc2ccccc2)n(C)c1=O	0	27	4	-4	-12	-6
COc1ccccc1/C=C/C(=O)OCC(=O)NC(=O)NC1CCCC1	-1	15	-2	9	-16	-19
O=C(Nc1ccc(Cl)cc1)NC1CCCC1Cc1ccco1 (centres undefined)	2	23	23	-7	1	-7
CCOC(=O)N1CCC(=NNc2ccc(S(N)(=O)=O)cc2[N+](=O)[O-])CC1	0	59*	16	-12	-2	-2
Nc1nnnn1/N=C\c1ccc(Cl)c([N+](=O)[O-])c1	-1	65*	16	-4	7	9
COC(=O)C1=C(C)NC2=C(C(=O)CCC2)C1c1ccc(-c2ccsc2C(=O)OC)o1 (centres undefined)	4	12	23	-17	8	-3
O=C(Nc1nc2ccc(F)cc2s1)C1CCN(S(=O)(=O)c2cc([N+](=O)[O-])ccc2Cl)CC1	7	33	32*	2	28	67*
CC(=O)N/C(=C\c1ccccc1)C(=O)OCc1cccc(S(=O)(=O)N(C)C)c1	15*	.	-3	-5	.	.
Cc1ccc(NC(=O)COC(=O)Cn2cnc3ccccc32)c([N+](=O)[O-])c1	9	74*	-5	10	20	38*
SMILES	M1 ag parental	OX1R antag-1	CHO-K1 Ca antag	M1 PAM parental	OX1R antag-2	CHO parental Ca
CCN1/C(=C/c2ccc3cc(C)ccc3[n+]2CC)Sc2ccccc21	36*	103*	58*	-8	86*	89*
COc1ccc(OC)c2sc(N3CCN(c4ccccc4)CC3)nc12	0	6	28*	-5	-30	-16
CCN(CC(=O)Nc1cc(S(=O)(=O)N2CCCCC2)ccc1Cl)Cc1ccccc1	9	15	36*	-5	-27	27
CCOc1cc(S(=O)(=O)NC2CCCCC2)ccc1F	24*	12	7	10	0	-5
CC(C)COC(=O)NCCOC(=O)Nc1cccc(Cl)c1	9	37	24*	6	1	57*
CC1C(=O)N2CCCc3cc(NC(=O)C(=O)NCCc4ccc(F)cc4)cc1c32 (centres undefined)	2	21	-5	11	-24	-27
OC(c1cc(C(F)(F)F)nc2c(Cl)cc(Cl)cc12)C1CCCCN1 (centres undefined)	18*	8	-1	15	-13	3
NS(=O)(=O)c1ccc(CCNCc2cc(Br)ccc2OCc2ccccc2F)cc1	8	20	9	8	49*	60*
COc1cccc(OC)c1C(=O)OCC(=O)NCc1ccco1	0	6	-5	-17	-10	-6
COc1ccc(O)c(/C=N/NC(=S)NCCc2ccccc2)c1	1	20	-11	14	-17	0
COc1ccc(-c2c(=O)n(OCc3nc4ccccc4[nH]3)c3ccccc3[n+]2[O-])cc1	3	40	-3	10	-33	-6
Cc1cccc(OCC(=O)NNC(=O)c2cc3ccccc3oc2=O)c1	1	73*	-6	15	-26	-19
Cc1ccccc1NC(=O)C1CCN(S(=O)(=O)c2ccc3c(c2)NC(=O)C(C)S3)CC1 (centres undefined)	7	17	-16	12	-36	-28
O=c1nc2n(c3ccc([N+](=O)[O-])cc13)CCCCC2	0	59*	-17	17	0	-3
CCSc1nnc(NC(=O)c2ccc(Br)s2)s1	1	9	-6	7	1	0
Cc1ccc(-n2nnnc2CNC(=O)c2ccc([N+](=O)[O-])o2)cc1C	0	29	8	-5	8	2
CCc1cc(-c2nnn(CCC3COCCO3)c2CC)ccc1-c1cn(Cc2ccccc2)nn1 (centres undefined)	7	.	2	-2	.	.
COc1ccc(-c2csc(NC(=O)c3nc(-c4ccccc4)oc3C)n2)cc1	0	32	31*	-5	-23	-7
COc1ccc(C)cc1NC(=O)CSc1nc2scc(C)c2c(=O)[nH]1	5	71*	6	-5	-6	2
COc1cc2[nH]c(Cl)c([N+](=O)[O-])c2cc1OC	1	73*	-14	19	0	4
CCCC1(c2ccccc2)NC(=O)N(CC(=O)NCC2COc3ccccc3O2)C1=O (centres undefined)	0	17	-13	7	-17	-20
